Reference: ChEMBL document CHEMBL4673268, “The optimization of a novel selective antagonist for human M muscarinic acetylcholine receptor” (Bioorg Med Chem Lett, 2020)
Calls of active or inactive are those of the source. The rule behind the calls is not given here.

Tests used:
[1] = target: T1, Muscarinic acetylcholine receptor M2 (Homo sapiens, UniProt P08172); experiment: Displacement of [3H]-NMS from muscarinic M2 receptor (unknown origin) expressed in CHO-K1 cell membranes assessed as inhibition constant by radioligand competition analysis; parameters: species or system Cell membrane
T1 sequence (P08172 whole entry): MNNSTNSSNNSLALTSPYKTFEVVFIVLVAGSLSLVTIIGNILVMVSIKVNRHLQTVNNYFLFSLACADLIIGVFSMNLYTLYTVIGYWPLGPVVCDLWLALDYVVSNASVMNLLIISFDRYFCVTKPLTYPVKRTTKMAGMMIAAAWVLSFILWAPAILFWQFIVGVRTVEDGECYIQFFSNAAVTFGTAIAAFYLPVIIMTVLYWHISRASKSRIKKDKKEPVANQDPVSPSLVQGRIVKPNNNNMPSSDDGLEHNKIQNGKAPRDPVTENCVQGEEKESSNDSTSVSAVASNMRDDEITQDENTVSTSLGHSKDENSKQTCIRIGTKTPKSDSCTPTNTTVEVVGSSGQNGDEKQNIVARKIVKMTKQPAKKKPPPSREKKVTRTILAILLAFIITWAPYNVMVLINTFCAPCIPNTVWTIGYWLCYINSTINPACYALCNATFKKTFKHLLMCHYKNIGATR

[2] = target: Muscarinic acetylcholine receptors; M1 & M2 (Homo sapiens) (UniProt P11229+P08172); experiment: Selectivity for human muscarinic M2 receptor over muscarinic M1 receptor (unknown origin); format: protein assay
[3] = target: Muscarinic acetylcholine receptors; M2 & M3 (Homo sapiens) (UniProt P20309+P08172); experiment: Selectivity for human muscarinic M2 receptor over muscarinic M3 receptor (unknown origin); format: protein assay
[4] = target: Muscarinic acetylcholine receptor M3 (Homo sapiens, UniProt P20309); experiment: Displacement of [3H]-NMS from muscarinic M3 receptor (unknown origin) expressed in CHO-K1 cell membranes assessed as inhibition constant by radioligand competition analysis; parameters: species or system Cell membrane
Method in brief: (§1)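 Inhibition constants came from radioligand competition binding. Acetylcholine and atropine were included as positive controls for competitive binding. Values are given as mean ± SEM.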

[5] = target: Muscarinic acetylcholine receptor M2 and M4 (Homo sapiens) (UniProt P08173+P08172); experiment: Selectivity for human muscarinic M2 receptor over muscarinic M4 receptor (unknown origin); format: protein assay
[6] = target: T1, Muscarinic acetylcholine receptor M2; experiment: Antagonist activity at human muscarinic M2 receptor expressed in CHO cells co-expressing Galpha15 assessed as inhibition of acetylcholine-induced calcium mobilization relative to acetylcholine; format: functional, cell-based
[7] = target: T2, Muscarinic acetylcholine receptor M2 (Homo sapiens) (UniProt P08172); experiment: Antagonist activity at muscarinic M2 receptor (unknown origin) at 100 uM by acetylcholine titration assay; conditions: filed as antagonist
T2 sequence (whole entry): T1 sequence (P08172 whole entry)
Method in brief: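 Acetylcholine titration curves were run in a radioligand binding format, without and with test ligand at 100 μM. A rightward shift of the ACh curve was taken to indicate negative allosteric modulation, and no shift to indicate orthosteric antagonism.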

[8] = target: T3, Muscarinic acetylcholine receptor M4 (Homo sapiens, UniProt P08173); experiment: Displacement of [3H]-NMS from muscarinic M4 receptor (unknown origin) expressed in CHO-K1 cell membranes assessed as inhibition constant by radioligand competition analysis; parameters: species or system Cell membrane; method in brief: as §1
T3 sequence (P08173 whole entry): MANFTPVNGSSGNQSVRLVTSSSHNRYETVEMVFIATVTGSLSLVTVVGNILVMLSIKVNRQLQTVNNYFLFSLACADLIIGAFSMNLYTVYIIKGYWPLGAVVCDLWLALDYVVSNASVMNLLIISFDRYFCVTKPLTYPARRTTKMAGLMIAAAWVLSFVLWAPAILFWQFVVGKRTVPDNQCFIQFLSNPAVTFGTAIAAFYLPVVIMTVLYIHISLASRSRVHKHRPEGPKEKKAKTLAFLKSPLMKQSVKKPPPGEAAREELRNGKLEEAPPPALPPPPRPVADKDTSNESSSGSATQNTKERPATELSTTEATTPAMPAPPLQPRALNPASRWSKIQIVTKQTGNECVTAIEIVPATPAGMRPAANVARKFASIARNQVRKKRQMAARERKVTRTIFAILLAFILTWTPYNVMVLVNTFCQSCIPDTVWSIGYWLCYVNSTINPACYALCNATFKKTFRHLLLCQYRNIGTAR

[9] = target: T4, Muscarinic acetylcholine receptor M1 (Homo sapiens, UniProt P11229); experiment: Displacement of [3H]-NMS from muscarinic M1 receptor (unknown origin) expressed in CHO-K1 cell membranes assessed as inhibition constant by radioligand competition analysis; parameters: species or system Cell membrane; method in brief: as §1
T4 sequence (P11229 whole entry): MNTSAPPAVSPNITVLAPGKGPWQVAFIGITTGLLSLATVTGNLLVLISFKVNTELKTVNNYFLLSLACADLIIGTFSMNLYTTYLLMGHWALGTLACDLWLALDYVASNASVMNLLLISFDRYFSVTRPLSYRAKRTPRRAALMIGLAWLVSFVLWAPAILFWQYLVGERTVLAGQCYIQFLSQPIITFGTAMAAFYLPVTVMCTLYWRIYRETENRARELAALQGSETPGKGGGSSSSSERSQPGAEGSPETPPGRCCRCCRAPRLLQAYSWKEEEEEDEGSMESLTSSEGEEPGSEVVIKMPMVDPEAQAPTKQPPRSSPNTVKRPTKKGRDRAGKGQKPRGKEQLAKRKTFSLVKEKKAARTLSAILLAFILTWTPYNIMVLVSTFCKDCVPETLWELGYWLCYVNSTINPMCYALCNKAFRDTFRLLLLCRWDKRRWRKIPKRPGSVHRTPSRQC

Muscarinic acetylcholine receptors; M2 & M3 (Homo sapiens), sequence (P20309 whole entry, looked up, one chain of several): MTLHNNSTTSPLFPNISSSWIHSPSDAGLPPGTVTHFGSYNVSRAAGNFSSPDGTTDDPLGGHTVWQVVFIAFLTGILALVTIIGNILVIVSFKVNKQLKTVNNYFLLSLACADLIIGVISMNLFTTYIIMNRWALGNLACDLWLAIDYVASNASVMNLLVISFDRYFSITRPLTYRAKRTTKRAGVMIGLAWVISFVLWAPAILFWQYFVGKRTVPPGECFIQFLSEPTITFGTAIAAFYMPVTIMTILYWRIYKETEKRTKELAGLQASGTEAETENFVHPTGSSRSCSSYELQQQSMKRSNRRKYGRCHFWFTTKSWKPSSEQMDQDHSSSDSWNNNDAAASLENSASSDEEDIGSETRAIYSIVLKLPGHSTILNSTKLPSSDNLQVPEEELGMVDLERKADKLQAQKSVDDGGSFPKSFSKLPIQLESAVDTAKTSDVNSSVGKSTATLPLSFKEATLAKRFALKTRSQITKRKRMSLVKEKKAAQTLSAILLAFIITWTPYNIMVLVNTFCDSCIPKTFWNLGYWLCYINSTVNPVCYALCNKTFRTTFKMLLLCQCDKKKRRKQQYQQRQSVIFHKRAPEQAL
Muscarinic acetylcholine receptor M3, sequence (P20309 whole entry): as the sequence (P20309 whole entry, looked up, one chain of several) above

SMILES: O=C(CCN1CCCc2ccccc21)Nc1cccc2cccnc12
- Ki [1]: 0.617 µM
- Ratio [2]: 8
- Ratio [3]: > 250
- Ki [4]: > 100 µM
- Ratio [5]: 30
- IC50 [6]: 0.479 µM
- Activity [7]: Active
- Ki [8]: 18.2 µM
- Ki [9]: 4.9 µM
